HTRA1 inh = HTRA1 serine protease inhibitors, primary screen, biochemical, fluorescence polarization, HTS. Q92743. recombinant HTRA1, FP-rhodamine activity-based probe. inhibition, % at 5.96 µM. 340,000 tested, 0.5% active. AID 504803, 2011; in the data active = inhibition above about 36%;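 also: 0% = enzyme with DMSO and 100% = wells lacking enzyme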
PRMT1 FP inh = PRMT1 methyltransferase inhibitors, primary screen, biochemical, fluorescence polarization | recombinant PRMT1, activity-based probe fluorescence polarization | inhibition, % at 2.79 µM | 370,000 tested, 1.3% active | AID 652257, 2013;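 active = inhibition above about 21% made by adding two undisclosed values, limit read from the data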
ABHD4 inh = ABHD4 inhibitors, primary screen, biochemical, fluorescence polarization, mouse | inhibition, % at 8.92 µM | 370,000 tested, 0.54% active | (Lyso)-N-acylphosphatidylethanolamine lipase (Mus musculus), Q8VD66 | purified mABHD4, FP-Rh probe fluorescence polarization;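 active = inhibition exceeding the mean over every tested compound plus 3 SD, cut at about 30% in these data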;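 also: 0% = plate median of compound wells and 100% = S159A mutant with DMSO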
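system = mouse ABHD4 enzyme, wild type | medium = HEPES pH 7.0, NaCl, Pluronic buffer | also added = FP-Rh probe | incubation = Enzyme–compound pre-incubation 45 min, then probe 60 min, both 25 °C | technique = fluorescence polarization, excitation 525 nm, emission 598 nm, BODIPY TMR filters | controls = S159A mutant high control, sample median low control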
GASC-1 inh = inhibitors of GASC-1 histone demethylase, primary screen, biochemical, fluorescence, DELFIA europium | Lysine-specific demethylase 4C (Homo sapiens), Q9H3R0 | GST-JMJD2C(1-420) H3K9me3 demethylation | inhibition, % at 2.35 µM | 330,000 tested, 0.069% active | AID 2099, 2009;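 active = more than half of a compound's replicate wells show inhibition beyond 50%, single wells judged on their own value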;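 also: signal counts dimethyl H3K9 product captured on neutravidin plate; 0% = median of DMSO wells and 100% = 0.3 times that DMSO median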
Target sequence (Q9H3R0 1-420 limits assumed): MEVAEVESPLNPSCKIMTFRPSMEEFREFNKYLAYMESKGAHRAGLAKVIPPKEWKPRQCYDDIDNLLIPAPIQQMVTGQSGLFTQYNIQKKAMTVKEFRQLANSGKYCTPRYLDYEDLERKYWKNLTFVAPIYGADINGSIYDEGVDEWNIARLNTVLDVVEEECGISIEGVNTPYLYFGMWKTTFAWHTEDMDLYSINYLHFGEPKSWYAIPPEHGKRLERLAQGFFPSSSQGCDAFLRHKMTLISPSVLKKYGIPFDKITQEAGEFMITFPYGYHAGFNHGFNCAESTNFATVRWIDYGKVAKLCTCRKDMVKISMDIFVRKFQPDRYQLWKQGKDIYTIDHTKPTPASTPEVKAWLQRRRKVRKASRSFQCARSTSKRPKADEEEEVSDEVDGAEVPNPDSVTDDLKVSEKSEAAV
SIAE inh = human SIAE inhibitors, primary screen, biochemical, fluorescence polarization, FP-Rh probe, 1536-well HTS; Sialate O-acetylesterase (Homo sapiens), Q9HAT2; SIAE FP-Rh probe binding; 370,000 tested, 0.69% active; inhibition, % at 9.66 µM;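 active = inhibition above a cutoff: mean of compounds within the control limits plus 3 SD of those, cut at about 17% in these data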;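 also: 0% = plate median of compound wells and 100% = probe without SIAE protein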
* = called active by the depositor; x = not tested or not shown. This is a sample that favours compounds with a hit; in the whole collection about 2.4% have one here.

SMILES | HTRA1 inh | PRMT1 FP inh | ABHD4 inh | GASC-1 inh | SIAE inh
N=c1c2c(-c3ccccc3)c(-c3ccccc3)n(Cc3ccccc3)c2ncn1C1CCOCC1 | x | 1.3 | 6.4 | x | 5.2
C[C@H]1CCC/C=C/[C@@H]2C[C@H](O)C[C@H]2[C@H](O)[C@H](S(=O)c2ccc(O)cc2)CC(=O)O1 (stereo partly drawn) | -1.4 | 73.0* | -13.7 | x | 6.7
C[C@@H]1/C=C/CC(=O)N[C@H](c2ccc3ccccc3c2)[C@H](C)/C=C/CC(=O)N[C@@H]1c1ccc2ccccc2c1 | x | 5.8 | -29.8 | x | -12.2
CCOC(=O)[C@@]12CCCC3=C1N(CCC3)C(=O)[C@H]2CC(=O)NCCCOC | x | 0.7 | 0.8 | x | 7.7
COc1ccccc1NC(=O)CCCCCN1C(=O)c2cccc([N+](=O)[O-])c2C1=O | -0.7 | 0.8 | 1.1 | -18.9 | -1.7
COc1cnc(-c2ccccn2)nc1Oc1ccccc1Cl | 6.2 | -2.0 | -2.2 | 3.5 | 3.5
S=c1[nH]nc(COc2ccccc2)n1/N=C/c1ccccc1Cl | -5.7 | 23.0* | -2.3 | -4.8 | 6.5
Fc1ccc(C[n+]2csc3ccccc32)cc1 | 5.5 | 73.9* | -9.3 | -4.7 | 2.6
CCCc1c(-c2ccc(Cl)cc2)ncn1Cc1cccc(-c2ccccc2)c1 | x | 4.7 | -7.0 | x | -3.7
COc1ccc(NC(=O)C2Cc3c(-c4ccc5c(c4)OCO5)ccnc3O2)cc1OC (stereo not drawn) | x | 1.1 | 4.1 | x | -2.7
O=[N+]([O-])c1ccc(OCCCN2CCC(C(O)(c3ccccc3)c3ccccc3)CC2)c(Cl)c1 | x | -4.3 | 5.2 | x | 0.0
CC1=C(C)/C(=N\OS(=O)(=O)c2ccc(C)cc2)C=CC1=O | 2.0 | 23.7* | 8.2 | 15.7 | 9.2
Fc1ccc(-c2ccnc(=S)[nH]2)cc1 | 4.2 | 23.4* | -8.6 | -0.7 | 7.5
CCOc1ccc(OCC(=O)OCc2csc(CC(=O)Nc3ccccc3C)n2)cc1 | -4.9 | 1.6 | 9.9 | -1.3 | -5.9
COc1ccc(-c2cn(-c3ccccc3)c(=S)[nH]2)cc1OC | -2.2 | 23.2* | -9.3 | -2.6 | -2.7
O=C(c1ccccc1)c1coc2c1C(=O)c1ccccc1C2=O | 30.6 | 14.0 | 5.0 | -32.6 | -4.1
CCN(CC(=O)NCc1cccs1)C(=O)c1ccc(-c2ccc(F)cc2)o1 | -7.2 | 24.1* | 4.2 | -0.7 | -1.5
Cc1cccc(C(=O)OCC(=O)NC2CCCCCCC2)c1 | -10.5 | -5.6 | -10.3 | x | -9.6
COc1cc(CNn2c(C)n[nH]c2=S)cc(Cl)c1OCc1ccccc1 | -8.7 | 24.4* | -7.6 | -3.1 | 0.5
COc1cccc(-c2cc(NC=O)c3ncc(-c4ccc(C(C)=O)cc4)n3c2)c1 | x | 6.4 | -7.5 | x | -13.4
CN(Cc1ccccc1)C(=O)c1cnc(Cc2c[nH]c3ccccc23)c(I)c1 | x | 3.3 | 1.9 | x | 3.1
C[C@@H]1CNC(=O)c2c(C(=O)N[C@@H](Cc3c[nH]c4ccccc34)C(=O)OC(C)(C)C)ncn21 | 7.6 | 2.1 | -1.2 | x | -2.6
COc1ccc(NC(=S)NC(NC(=O)CCl)C(Cl)(Cl)Cl)c([N+](=O)[O-])c1 (stereo not drawn) | 41.8* | x | x | 0.4 | x
Cc1cccc(Nc2nc(-c3ccc(F)c(C)c3)cs2)n1 | -2.3 | 1.4 | 14.7 | 5.2 | -2.1
O=C1CSc2ccc(C(=O)Nc3cccc(S(=O)(=O)Nc4ccc(Br)cc4)c3)cc2N1 | -160.2 | 21.5* | -211.4 | 11.7 | -192.6
SMILES | HTRA1 inh | PRMT1 FP inh | ABHD4 inh | GASC-1 inh | SIAE inh
Cc1cc2c(SCC(=O)Nc3cccc(O)c3)ncnc2s1 | -24.2 | 34.2* | -8.5 | x | -25.8
O=C(C1=NN[C@@H]2C(=O)N(c3ccccc3C(F)(F)F)C(=O)[C@H]12)c1cnccn1 | 1.3 | 1.1 | 7.8 | 10.3 | 1.3
Cc1cccc(NC(=O)CSc2nc3nc(C)cc(C)c3c(=O)[nH]2)c1 | 8.8 | -1.8 | -2.6 | 3.2 | 9.2
O=c1c2cc3cc(Cl)ccc3nc2ncn1CCc1ccc(O)cc1 | x | -0.4 | -4.6 | x | 0.6
Cn1cnc([N+](=O)[O-])c1Sc1nnc(-c2ccccc2)c(-c2ccccc2)n1 | x | 24.0* | -2.7 | x | -7.3
Clc1ccccc1Cn1nnc2c(NCCN3CCOCC3)ncnc21 | -2.7 | -2.2 | 4.8 | 91.3* | -6.3
COc1ccc(Br)cc1CN(C)CC(=O)NCc1ccc(F)cc1 | -3.8 | -0.7 | 1.8 | 52.7* | 0.8

Screening results deposited in PubChem BioAssay by several laboratories.
